Assay results reported in ChEMBL document CHEMBL1129609, “Synthesis and antiviral activity evaluation of some new aminoadamantane derivatives. 2” (1996).
In brackets after ≈: the same amount, converted by molar mass.

Experiments:
[1] = system: Human immunodeficiency virus 1; test: Antiviral activity against HIV-1 virus infected CEM cell lines.; type: functional, CCRF-CEM
[2] = Antiviral activity against influenza A,H3N2 virus infected MDCK cell lines.; type: functional
HEF = test: Effects on cell morphology of HEF cell lines.; type: functional; details: Homo sapiens
Method in brief: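 Human embryonic skin-muscle fibroblasts were examined under the microscope for changes in normal cell morphology. The value is the minimum concentration causing a microscopically detectable alteration, averaged from at least two separate experiments.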

Human betaherpesvirus 5 = test: Antiviral activity against HCMV virus infected HEL cell lines.; type: functional
Method in brief: (§1)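 Vero (African green monkey kidney), HeLa (human epithelial) or HEL (human embryonic lung) cell monolayers infected with the virus. Readout is the minimum inhibitory concentration that reduces virus-induced cytopathicity by 50%. Values are averages of at least two separate experiments.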

Sindbis virus = test: Antiviral activity against sindbis virus infected Vero cell lines.; type: functional; method in brief: as §1
Coxsackievirus B4 [3] = test: Antiviral activity against Coxsackie B4 virus infected vero cell lines.; type: functional; details: Enterovirus B; method in brief: as §1
Human alphaherpesvirus 3 [4] = test: Antiviral activity against TK+VZV virus infected HEL cell lines.; type: functional; method in brief: as §1
MDCK [5] = test: Antiviral activity tested against influenza A,H1N1 virus infected MDCK cell lines.; type: functional; details: Canis lupus familiaris
Enterovirus C = test: Antiviral activity against polio 1 virus infected HeLa cell lines.; type: functional; method in brief: as §1
Human respirovirus 3 = test: Antiviral activity against parainfluenza 3 virus infected Vero cell lines.; type: functional; method in brief: as §1
Influenza B virus = test: Antiviral activity against influenza B virus infected MDCK cell lines.; type: functional
[6] = system: Vesicular stomatitis virus; test: Antiviral activity against vesicular stomatitis virus infected HeLa cell lines.; type: functional; method in brief: as §1
Human alphaherpesvirus 1 [7] = test: Antiviral activity against HSV-1 virus infected HEF cell lines.; type: functional
Method in brief: (§2)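 Human embryonic fibroblasts, from embryonic lung or embryonic skin-muscle, infected with the virus. Endpoint is the minimum inhibitory concentration that reduces virus-induced cytopathicity by 50%. Values are averages of at least two separate experiments.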

Human alphaherpesvirus 3 [8] = test: Antiviral activity against TK-VZV virus infected HEL cell lines.; type: functional; method in brief: as §1
[9] = Antiviral activity against influenza A,H2N2 virus infected MDCK cell lines.; type: functional
Human alphaherpesvirus 2 = test: Antiviral activity against HSV-2 virus infected HEF cell lines.; type: functional; method in brief: as §2
HEL = test: Inhibition of HEL cell proliferation.; type: functional; details: Homo sapiens
Method in brief: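 Human embryonic lung fibroblasts were used for the proliferation assay. The value is the concentration that reduces cell proliferation by 50%, averaged from at least two separate experiments.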

[10] = system: Mammalian orthoreovirus 1; test: Antiviral activity against Reo 1 virus infected vero cell lines.; type: functional; method in brief: as §1
HeLa = test: Effects on cell morphology of HeLa cell lines.; type: functional; details: Homo sapiens
Method in brief: (§3)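 HeLa (human epithelial) or Vero (African green monkey kidney) cells were examined under the microscope for changes in normal morphology. The value is the minimum concentration causing a detectable alteration, averaged from at least two separate experiments.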

[11] = system: Human immunodeficiency virus 2; test: Antiviral activity against HIV-2 virus infected CEM cell lines.; type: functional, CCRF-CEM
Vaccinia virus = test: Antiviral activity against vaccinia virus infected HEF cell lines.; type: functional; details: Orthopoxvirus vaccinia; method in brief: as §2
Vero = test: Effects on cell morphology of Vero cell lines.; type: functional; details: Chlorocebus sabaeus; method in brief: as §3
Coxsackievirus B4 [12] = test: Antiviral activity against Coxsackie B4 virus infected HeLa cell lines.; type: functional; details: Enterovirus B; method in brief: as §1
Human alphaherpesvirus 1 [13] = test: Antiviral activity against TK-HSV-1 virus infected HEF cell lines.; type: functional; method in brief: as §2
Semliki Forest virus = test: Antiviral activity against Semliki forest virus infected Vero cell lines.; type: functional; method in brief: as §1
CCRF-CEM = test: Cytotoxicity against CEM cell lines.; type: functional; details: Homo sapiens
[14] = system: Vesicular stomatitis virus; test: Antiviral activity against vesicular stomatitis virus infected HEF cell lines.; type: functional; method in brief: as §2
MDCK [15] = test: Antiviral activity of compound was tested against morphology virus infec+ted MDCK cell lines.; type: functional; details: Canis lupus familiaris

Row | SMILES | MIC50 [1] [µg/mL] | MIC50 [2] [µg/mL] | MIC50 (HEF) [µg/mL] | MIC50 (Human betaherpesvirus 5) [µg/mL] | MIC50 (Sindbis virus) [µg/mL] | MIC50 (Coxsackievirus B4 [3]) [µg/mL] | MIC50 (Human alphaherpesvirus 3 [4]) [µg/mL] | MIC50 (MDCK [5]) [µg/mL] | MIC50 (Enterovirus C) [µg/mL] | MIC50 (Human respirovirus 3) [µg/mL] | MIC50 (Influenza B virus) [µg/mL] | MIC50 [6] [µg/mL] | MIC50 (Human alphaherpesvirus 1 [7]) [µg/mL] | MIC50 (Human alphaherpesvirus 3 [8]) [µg/mL] | MIC50 [9] [µg/mL] | MIC50 (Human alphaherpesvirus 2) [µg/mL] | MIC50 (HEL) [µg/mL] | MIC50 [10] [µg/mL] | MIC50 (HeLa) [µg/mL] | MIC50 [11] [µg/mL] | further results
1 | C1CCC2(CC1)CCCN2CC12CC3CC(CC(C3)C1)C2 | > 20 | > 100 | 100 (≈ 348 µM) | > 50 | > 100 | > 100 | 30 (≈ 104 µM) | > 150 | > 100 | > 100 | > 100 | 100 (≈ 348 µM) | > 40 | 20 (≈ 69.6 µM) | > 100 | > 40 | > 50 | > 100 | 200 (≈ 696 µM) | > 20 | MIC50 (Vaccinia virus): > 40 µg/mL; MIC50 (Vero): > 200 µg/mL; MIC50 (Coxsackievirus B4 [12]): > 100 µg/mL; MIC50 (Human alphaherpesvirus 1 [13]): > 40 µg/mL; MIC50 (Semliki Forest virus): > 100 µg/mL; MIC50 (CCRF-CEM): 33 µg/mL (≈ 115 µM); MIC50 [14]: > 40 µg/mL; MIC50 (MDCK [15]): > 250 µg/mL
2 | CC1(C)CCCN1CC12CC3CC(CC(C3)C1)C2 | > 40 | > 87 | 100 (≈ 404 µM) | > 50 | > 200 | > 200 | > 50 | > 150 | > 200 | > 200 | > 100 | 100 (≈ 404 µM) | > 40 | > 50 | 35 (≈ 141 µM) | > 40 | > 50 | > 200 | > 400 | > 40 | MIC50 (Vaccinia virus): > 40 µg/mL; MIC50 (Vero): > 400 µg/mL; MIC50 (Coxsackievirus B4 [12]): > 200 µg/mL; MIC50 (Human alphaherpesvirus 1 [13]): > 40 µg/mL; MIC50 (Semliki Forest virus): > 200 µg/mL; MIC50 (CCRF-CEM): 99 µg/mL (≈ 400 µM); MIC50 [14]: > 40 µg/mL; MIC50 (MDCK [15]): > 250 µg/mL
3 | CC(C)(C)C1CCCN1CC12CC3CC(CC(C3)C1)C2 (stereo not drawn) | > 40 | > 100 | 200 (≈ 726 µM) | > 50 | > 200 | > 200 | 35 (≈ 127 µM) | > 104 | > 100 | > 200 | > 100 | > 100 | > 100 | 20 (≈ 72.6 µM) | > 100 | > 100 | > 50 | > 200 | 200 (≈ 726 µM) | > 40 | MIC50 (Vaccinia virus): > 100 µg/mL; MIC50 (Vero): 400 µg/mL (≈ 1450 µM); MIC50 (Coxsackievirus B4 [12]): > 100 µg/mL; MIC50 (Human alphaherpesvirus 1 [13]): > 100 µg/mL; MIC50 (Semliki Forest virus): > 200 µg/mL; MIC50 (CCRF-CEM): 72 µg/mL (≈ 261 µM); MIC50 [14]: > 100 µg/mL; MIC50 (MDCK [15]): > 250 µg/mL
4 | CN1CCCC1C12CC3CC(CC(C3)C1)C2 (stereo not drawn) | > 40 | 60 (≈ 274 µM) | 200 (≈ 912 µM) | > 50 | > 400 | > 400 | > 50 | > 34 | > 400 | > 400 | 60 (≈ 274 µM) | > 400 | > 100 | > 50 | 16.5 (≈ 75.2 µM) | > 100 | > 50 | > 400 | > 400 | > 40 | MIC50 (Vaccinia virus): > 100 µg/mL; MIC50 (Vero): > 400 µg/mL; MIC50 (Coxsackievirus B4 [12]): > 400 µg/mL; MIC50 (Human alphaherpesvirus 1 [13]): > 100 µg/mL; MIC50 (Semliki Forest virus): > 400 µg/mL; MIC50 (CCRF-CEM): 120 µg/mL (≈ 547 µM); MIC50 [14]: > 100 µg/mL; MIC50 (MDCK [15]): 250 µg/mL (≈ 1140 µM)
5 | CN(C)C1(C23CC4CC(CC(C4)C2)C3)CCCC1 | > 40 | > 100 | 100 (≈ 404 µM) | 40 (≈ 162 µM) | > 400 | > 400 | 30 (≈ 121 µM) | > 80 | > 100 | > 400 | > 100 | > 100 | > 40 | 30 (≈ 121 µM) | 19.7 (≈ 79.6 µM) | > 40 | 50 (≈ 202 µM) | > 400 | 200 (≈ 808 µM) | > 40 | MIC50 (Vaccinia virus): > 40 µg/mL; MIC50 (Vero): > 400 µg/mL; MIC50 (Coxsackievirus B4 [12]): > 100 µg/mL; MIC50 (Human alphaherpesvirus 1 [13]): > 40 µg/mL; MIC50 (Semliki Forest virus): > 400 µg/mL; MIC50 (CCRF-CEM): 70 µg/mL (≈ 283 µM); MIC50 [14]: > 40 µg/mL; MIC50 (MDCK [15]): > 250 µg/mL
6 | C1CCC2(NC1)C1CC3CC(C1)CC2C3 (stereo not drawn) | > 40 | 43 (≈ 209 µM) | 400 (≈ 1950 µM) | > 50 | > 400 | > 400 | > 50 | > 35 | > 400 | > 400 | 60 (≈ 292 µM) | > 400 | 100 (≈ 487 µM) | > 50 | 0.24 (≈ 1.17 µM) | > 200 | > 50 | > 400 | > 400 | > 40 | MIC50 (Vaccinia virus): > 200 µg/mL; MIC50 (Vero): > 400 µg/mL; MIC50 (Coxsackievirus B4 [12]): > 400 µg/mL; MIC50 (Human alphaherpesvirus 1 [13]): > 200 µg/mL; MIC50 (Semliki Forest virus): > 400 µg/mL; MIC50 (CCRF-CEM): 93 µg/mL (≈ 453 µM); MIC50 [14]: > 200 µg/mL; MIC50 (MDCK [15]): > 250 µg/mL
